# Assay results published in ChEMBL document CHEMBL2146375, “Synthesis and evaluation of indole-containing 3,5-diarylisoxazoles as potential pro-apoptotic antitumour agents” (Eur J Med Chem, 2012).
# Key:
# [1] = Cytotoxicity against human COLO320 cells assessed as cell viability after 72 hrs by WST-1 assay; type: functional, cell-based; conditions: COLO 320, 72 h
# How it was run: (§1)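 Cells grown in DMEM with L-glutamine (2 mM), 10% foetal bovine serum, 2.5% horse serum and penicillin/streptomycin at 37 °C under 5% CO₂. Seeded at 2 × 10³ cells/well and exposed to compound for 72 h, with DMSO ≤0.2% final. WST-1 added, absorbance read at 450 nm, and % reduction vs control calculated. IC₅₀ and Emax from nonlinear least-squares curve fit. Mean ± SEM, n = 3.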
# [2] = tested on: Calu-3; assay: Cytotoxicity against human Calu3 cells assessed as cell viability after 72 hrs by WST-1 assay; type: functional, cell-based; conditions: Calu-3, 72 h; how it was run: as §1
# [3] = tested on: COLO 320; assay: Induction of apoptosis in human COLO320 cells assessed as induction of caspase-3/7 at 20 uM after 4 hrs by spectrofluorimetry relative to control; type: functional; conditions: in the assay text read “at 10 uM” for “at 20 uM”
# How it was run: (§2)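 Cells seeded at 7 × 10³/well and treated with compound for 4 h. Apo-ONE homogeneous caspase-3/7 substrate then added. Fluorescence read at excitation 485 nm and emission 530 nm. Result given as the ratio of treated-cell signal to vehicle-only cells.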
# [4] = tested on: Calu-3; assay: Induction of apoptosis in human Calu3 cells assessed as induction of caspase-3/7 at 10 uM after 4 hrs by spectrofluorimetry relative to control; type: functional; conditions: in the assay text read “at 20 uM” for “at 10 uM”; how it was run: as §2
# [5] = Cytotoxicity against human BSMC cells assessed as cell viability at 20 uM after 72 hrs by WST-1 assay; type: cell-based
# How it was run: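 Normal human bronchial smooth muscle cells grown in DMEM with 10% FBS and exposed to compound for 72 h. Viability compared with untreated control.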
SMILES,IC50 [1] [µM],IC50 [2] [µM],fold change (FC) [3],fold change (FC) [4],Activity [5]
COC(=O)c1ccc(-c2cc(-c3ccc4[nH]ccc4c3)on2)cc1,> 100,> 100,,,
O=[N+]([O-])c1ccc(-c2cc(-c3ccc4[nH]ccc4c3)on2)cc1,14,25.8,3.76,2.84,Toxic
COc1cccc(-c2cc(-c3cc4cc(OC)ccc4[nH]3)no2)c1,> 100,> 100,,,
Cn1c(-c2cc(-c3ccc(F)cc3)no2)cc2ccccc21,> 100,> 100,,,
COc1ccc(-c2cc(-c3ccc4[nH]ccc4c3)on2)cc1,13.5,22.5,2.18,2.44,Non-toxic
COc1ccc(-c2cc(-c3c(Cl)c4ccccc4n3C)no2)cc1,78.1,60.9,,,
COc1cccc(-c2cc(-c3cc4ccccc4n3C)no2)c1,69.5,17.3,,,
COc1ccc(-c2cc(-c3cc4ccccc4[nH]3)no2)cc1,> 100,> 100,,,
COc1ccc2[nH]c(-c3cc(-c4cccc(F)c4)on3)cc2c1,> 100,> 100,,,
COc1ccc2[nH]c(-c3cc(-c4cccc(F)c4)no3)cc2c1,> 100,97.9,,,
O=c1[nH]cc(F)c(=O)[nH]1 [FLUOROURACIL],12.5,,,,
Fc1ccc(-c2cc(-c3ccc4[nH]ccc4c3)on2)cc1,13.9,16.8,1.81,1.94,Toxic
Cn1c(-c2cc(-c3cccc(F)c3)on2)cc2ccccc21,> 100,> 100,,,
COc1cccc(-c2cc(-c3cc4ccccc4[nH]3)no2)c1,> 100,> 100,,,
COc1cc(-c2cc(-c3ccc4[nH]ccc4c3)on2)cc(OC)c1OC,9,13.3,2.38,3.39,Non-toxic
COc1ccc(-c2cc(-c3cc4ccccc4n3C)no2)cc1,> 100,> 100,,,
COc1cccc(-c2cc(-c3cc4ccccc4n3C)on2)c1,> 100,> 100,,,
COc1ccc(-c2cc(-c3cc4ccccc4n3C)on2)cc1,> 100,> 100,,,
Cn1c(-c2cc(-c3ccc(C(F)(F)F)cc3)on2)c(Cl)c2ccccc21,> 100,> 100,,,
